According to the EternaBench riboswitch data:

System: MS2 coat protein
Experiment: apparent Kd, MS2 coat protein; higher = weaker binding; RNA-MaP array; FMN 200 µM where present
Method in brief: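 Binding was read on Illumina sequencing-chip clusters where stalled E. coli RNA polymerase had transcribed each design. A titration of SNAP-549-labelled MS2 coat protein began at 0.7 or 1.5 nM and doubled to 3 µM, once without ligand and once with constant ligand, in 100 mM Tris-HCl pH 7.5, 80 mM KCl, 4 mM MgCl2, BSA, DTT, yeast tRNA and Tween-20. The apparent Kd is the median of filtered per-cluster binding-curve fits, based on green signal normalised to red-channel RNA signal and control-cluster median Fmax.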

[1] = designed as: OFF switch for flavin mononucleotide, no ligand
[2] = ligand present: flavin mononucleotide, designed as: OFF switch for flavin mononucleotide
[3] = designed as: ON switch for flavin mononucleotide, no ligand
[4] = ligand present: flavin mononucleotide, designed as: ON switch for flavin mononucleotide

Sequence | apparent Kd [1] [nM] | apparent Kd [2] [nM] | apparent Kd [3] [nM] | apparent Kd [4] [nM]
CUUUUGUGAGGAUAUUAGUAGUAAAUUAAUAAAAUUACUACUGAGAAGGCACAUGAGGAUCACCCAUGUUCCUC | 30.8 | 190 |  | 
AAAAUGCAAGGAUAUACAUGAGGAUCACCCAUGUAGAAGGAAGCGAGGGUUUCCUGCUGUAGAAGGUGCUACAG | 23 | 20.5 |  | 
GGGUACAUCGGAGGAUAUCAUGUAAAUACAUGAGGAUCACCCAUGUCGACGGAGACAUCGGAGAUUGAGAAGGCCGAUGUACCG |  |  | 42.2 | 367
UAAGUCGAGAAGAUAAUAAUGAAUACAUGAGGAUCACCCAUGUAGGAUAUGCAGUGGAAUACACUGCAGAAGGACAUACUCGAC | 14.3 | 16.9 |  | 
CCAGUGCGGGUGGUAUGGCUAACAUGAGGAUCACCCAUGUUGCAGGAUAUCGGCCAGAUUGGGCGCGAGAAGGGCAACGCUGAA | 86.6 | 32.6 |  | 
GUCCUCGGCGAGGAUAUCGGGCGGGUUUUUGUUUGAGAAGGCGUGACAUGAGGAUCACCCAUGUGGCGCGUGGG | 41.6 | 59.3 |  | 
UCUUGACAUGAGGAUCACCCAUGUCAGGAUAUAGUAGGACAAAUAAAUAAAAGUUCUACUAGAAGGGACGUGGG | 20.4 | 26.7 |  | 
AAAUAGACAGGAUAUGCAUGAAAAUUAAAAAAAAAAAAAAAACAUGAGGAUCACCCAUGUAGAAGGGUCAAAAA | 107 | 99.5 |  | 
CUACCGCGUGUGAGGAUAUUAUCACGUUACGGCGCUAAGAAGGUACAUGAGGAUCACCCAUGUCUCAACGGGUG | 447 | 546 |  | 
GUGCUUAACUAGAAGGCCGAUAGCAAAGCUAUCGGAGGAUAUGGGUUCCGGAAACGGACAUGAGGAUCACCCAUGUGGCACAAA |  |  | 121 | 14.6
CGUUAUGAUAAAGGAUAUAUAAUAGAUAUACAUGAGGAUCACCCAUGUUACAUGGAUUCAAAUUUAUAGAAGGUUAUCCUAUCG | 36 | 22.6 |  | 
GUGGUACAUGAGGAUCACCCAUGUUAGGAUAUCGCGUGAGGUUUUGCUUCCGCGCGCGCGAGAAGGGACGUCUU | 28.3 | 23.9 |  | 
CAUACAGUAGUCAGGAUAUUGGAAGAGACACGGAACGAGAAGGGACAUGAGGAUCACCCAUGUAUACUGUAAAG | 26.8 | 22.6 |  | 
AAUUUGGUCGUAGGAUAUCGGAAGCGGUGCGAACGAGAAGGGCGACAUGAGGAUCACCCAUGUAGCCACGAAGGCGAUCCUUGG | 9.75 | 16.3 |  | 
CUUUUGUGAGGAUAUCAGUAGUAAAAAAAUAAAAUUACUACUUAGAAGGCACAUGAGGAUCACCCAUGUUCCUC | 23.4 | 53 |  | 
GGACGUCUCGUUUACAUGAGGAUCACCCAUGUCGAUAGACAUGAGGAUAUGGAUCCGAAUCGGAUCCAGAAGGCAUGGACGUCC |  |  | 486 | 35
UUGGCGCGAUCCUGGGUCUCACAUGAGGAUCACCCAUGUAGAGAGGAUAUGCAUAGGGCCCAUUGGCAGAAGGCUCUACAUGAG | 101 | 47.3 |  | 
GAUCGGUGAGGAUAUACAUUUUAGCUCCUCGUAAAGCCAUGACAUGAGGAUCACCCAUGUAGAAGGUAUUGUGU | 22.3 | 20 |  | 
AACCUAUUACAGAAGGCCAGCUACAUGAGGAUCACCCAUGUCGAGUCAUGGAGGAUAUGUAGUAAUUUACUCGCAGAUAAGUGC |  |  | 22.6 | 4.45
CUGAGCAAUCAAGGAUAUCACGUCGAUUAGACGUGAGAAGGUGAUCAUUACAUGAGGAUCACCCAUGUAUUACAUGGAGCUCAG |  |  | 1370 | 365
UUUCCCUGGCAAGGAUAUCCUGUGCGGUUCCGGCUCGUGUCUGUUACAUGAGGAUCACCCAUGUGGGAGAAGGUGCCUGUGGCU | 53.2 | 232 |  | 
UACCUGAGGCCAAGCUUUAGGUAUACAUGAGGAUCACCCAUGUAGGAUAUGGUAGGCUUUGCUUACCAGAAGGACAUGUUAAUU | 19 | 64.9 |  | 
AUGAGGUCAGGAUAUGCAUGGCGGGACUUGCGUCGUGGCGUGCAGAAGGGACAUGAGGAUCACCCAUGUGGAGC | 73.4 | 169 |  | 
AUCAGCUCGUCAGGAUAUACGUCACUGCGUCAGCAGUGUGGUAAGAUCACAUGAGGAUCACCCAUGUAGAAGGGACGUGCUGAU | 13.3 | 314 |  | 
UAUUGAUAAUAUUUUAACAUGAGGAUCACCCAUGUCGCUAGACAGGAUAUAUUUUAUUUGUUUAAGUAGAAGGGUCGUAGAUUU |  |  | 200 | 152
GCUUCGGCAGGAUAUACAUGAGGAUCACCCAUGUUGAAGUUGAAGAUCUUCGGCUUCGGUAGAAGGGUUGAAGU | 38 | 32.1 |  | 
ACCUUACAUGAGGAUCACCCAUGUCAGGAUAUCUCGGGCGGCCAAGGGCCGGCCGCCCAGAGAAGGGACGAGGA | 14.5 | 13.7 |  | 
UGGUACUAUGGAGGAUAUGGGAAGAUACAUGAGGAUCACCCAUGUUUAAGAAUGCCGAGAGGCAACUAGAAGGCCCUAGUACCU |  |  | 349 | 32.7

Sequence | apparent Kd [1] [nM] | apparent Kd [2] [nM] | apparent Kd [3] [nM] | apparent Kd [4] [nM]
CAGUACUGAGGAUAUACAUGAGGAUCACCCAUGUGUCCUAGCUAGGAAACUAGCAUUAGUAGAAGGCAGUACUG | 18.9 | 300 |  | 
AUGUAGAACGUAGGAUAUCAAUGAGGAUCACCCUGAGAAGGACGUGAGGACAUGAGGAUCACCCAUGUGGAUCACCCAUGUCAU | 160 | 134 |  | 
UAGUUAUUCACAGGAUAUCGCCUCUUAUUACAUGAGGAUCACCCAUGUUUACUUAGUUACAUGUUCGAGAAGGGUGUAGCCGUU | 491 | 554 |  | 
GCCAACUUAUGAGGAUAUGGCACCUUAUUGGUGCCAGAAGGCAUGUCUAUUGACAUGAGGAUCACCCAUGUAUUAUAGUUGGCA |  |  | 715 | 159
AAUGGCUGGUGAACUUGGUCACAUGAGGAUCACCCAUGUUAUGAGGAUAUCGCUGCACAUUGACGUGAGAAGGCAUAGCAAGCC | 132 | 453 |  | 
GGAAAGAAAAGCGAGGAUAUGCUAGGUAAUACAUGAGGAUCACCCAUGUUUUUUUUUAACAAAUUGCAGAAGGCGCAAGAAAGAAA |  |  | 24.5 | 17.4
GUUGCACAAGUUAACAUGAGGAUCACCCAUGUCAAAAGACAUGAGGAUAUGGAUGUGAAGAUAAUCCAGAAGGCAUAAUGCUAA |  |  | 596 | 129
GGUUGUCAUAGUCAUCCUUAACGAACAUGAGGAUCACCCAUGUAGGAUAUGCUACUCAAAGAGUAGCAGAAGGGCGUGUGUCUU | 56.6 | 62.9 |  | 
UUGUUGUAUGUAGGAUAUGCAUAUUAUUAUUAUGCAGAAGGACAUGAGGAUCACCCAUGUAUGUUAUUAUUAUAUGUUAUAUGU | 33.6 | 42.6 |  | 
AGUCCAGAAGGAUAUACAUAGGUGAAAAAAAAAAAAAAACUACAUGAGGAUCACCCAUGUAGAAGGUCUGGACA | 93.5 | 46 |  | 
GACUUCCGAGGAUAUACAUGAGGAUCACCCAUGUGCUUCAGCAUUUUUUGAUGCAUGGGUAGAAGGCGGUAGUU | 261 | 281 |  | 
AUAUUACGAGGAUAUCGUUUUUUUCACAUGAGGAUCACCCAUGUUAUUUAUGUUUCGUUUCGAGAAGGCGUAAGUU | 25 | 22.1 |  | 
GAUUUCUAAGGAUAUACUGAUGUUCCUAAGUCUAGCGGCUCACAUGAGGAUCACCCAUGUAGAAGGUGGAGGUU | 27.8 | 30.1 |  | 
UUAUUAUAUGUAGGAUAUGCAUAUUGUUAUUAUGCAGAAGGACAUGAGGAUCACCCAUGUAUAUUAUUAUUAUAUAUUAUAUAU | 29.4 | 48.8 |  | 
GAAUAAUUGAUCCUUUUUUAUUACAUGAGGAUCACCCAUGUGCAGGAUAUCGAUUAUUAUAGUUUCGAGAAGGGCAAGAACUAU | 27.5 | 128 |  | 
UGCGCUGAGGGAGGAUAUGACAUGAGGAUCACCCAUGUGAUAGGUUUCUUGUCAGAAGGCCCGCAUGUACCAAAUUAGGUUUGU | 94 | 126 |  | 
UGUUAAUUGUAGAAGGGUGACAUGAGGAUCACCCAUGUUCACAUGCGAUUUACGGCGCAUGUUCCACAGGAUAUACAGUUGAGU |  |  | 556 | 97.8
AGGUGUCCUGAGAGAUUUCUCCACAUGAGGAUCACCCAUGUAGAGGAUAUCGACGCUGUGCGGUUCGAGAAGGCUACACUAAUU | 6.85 | 42.4 |  | 
ACAUGAGGAUCACCCAUGUUAAGCGAGGAUAUUUCACUGCACAUGAGGUUCGCCCAUGUCCUGCGGAAGAAGGUGCGAAUAAUU |  |  | 33.4 | 17.1
CAUAACUUUUCUCAUGUAAACAUGAGGAUCACCCAUGUAAUGAGAAGGAGGCGGCAGAGAGCAUCCUAGGAUAUCAGAAUUGUU | 7.02 | 6.74 |  | 
AUCAGCUCGUCAGGAUAUACGUCACUUCGUCAGCAGUGUGGUAAGAUCACAUGAGGAUCACCCAUGUAGAAGGGACGAGCUGAU | 85.7 | 310 |  | 
AAGAGGCUAGGAUAUACAUGAGGAUCACCCAUGUGAGGGCACGGCCGGCGCGUGGCCGGUAGAAGGAGUCAAAA | 21.3 | 22.6 |  | 
AUUUAGAGAGGAUAUAUAAAGUGAAACAUGAGGAUCACCCAUGUAAUUUUAUGGAUGUAAAUAGAAGGCUCAUUUU | 38.2 | 29.4 |  | 
CGCUAGGAUGGGUCUAAUGGACCACAGGAUAUGCUUGUACAUGAGGAUCACCCAUGUAAUAUUGUGCAGAAGGGUGGAUUCACG |  |  | 54.8 | 8.27
UAAUUUUGUCAAGGAUAUGUAAUAUAGAUUAGAAAACAUGAGGAUCACCCAUGUAUAUGGUGGGAACAGAAGGUGAAUGGUGUA | 165 | 155 |  | 
GGUCUUCAAGUCAGGAUAUCGUCUAAUAGAUAUAACGAGAAGGGACAUGAGGAUCACCCAUGUCGUCUCAUCAG | 23.6 | 69.1 |  | 
UGCCGUAGAGGAUAUACAUAGAAAUAGAUUCAUGUAAAACUACAUGAGGAUCACCCAUGUAGAAGGCUAUGGCU | 21.6 | 137 |  | 
